In brackets after ≈: the same amount, converted by molar mass. Activity calls are given as the source filed them. The calls are words filed in the database; no cut-off is given here.
Assays:
Acetyl-CoA carboxylase 2 [1] = biological target: T1, Acetyl-CoA carboxylase 2 (Homo sapiens, UniProt O00763); test: Inhibition of recombinant human N-terminal His6-tagged ACC2 expressed in baculovirus infected Sf9 insect cells using acetyl-CoA as substrate preincubated for 60 mins followed by substrate addition and measured after 30 mins Rapidfire-Mass spectrometry
Method in brief: (§1)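 Human ACC1 or ACC2 from baculovirus-infected SF-9 cells (27 °C, 3 days), purified and dialyzed. Compound in DMSO diluted in 50 mM HEPES pH 7.5, 10 mM MgCl₂, 10 mM tripotassium citrate, 2 mM DTT, 0.001% fatty acid-free BSA. Enzyme and compound preincubated 60 min at room temperature. Substrate added: 50 mM KHCO₃, ATP, acetyl-CoA. Reaction ran 30 min at room temperature.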

[2] = Inhibition of fatty acid synthesis in human HCT-116 cells assessed as reduction in [14C] acetic acid uptake preincubated for 60 mins followed by [14C]acetic acid addition and measured after 2 hrs by topcount scintillation counting method; format: functional, cell-based
Method in brief: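 HCT-116 cells, 50,000/well, cultured overnight in RPMI with 10% FBS and penicillin/streptomycin at 37 °C, 5% CO₂. Compound added in RPMI with 0.1% fatty acid-free BSA for 60 min. Then 0.1 μCi/well [¹⁴C]acetic acid for 2 h at 37 °C. Cells washed with PBS and radioactivity counted. DMSO wells set as 0%; 100 nM reference inhibitor as 100%. IC50 is the mean of duplicates with 95% CI.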

Acetyl-CoA carboxylase 1 [3] = biological target: T2, Acetyl-CoA carboxylase 1 (Homo sapiens, UniProt Q13085); test: Inhibition of recombinant human N-terminal His6-tagged ACC1 expressed in baculovirus infected Sf9 insect cells using acetyl-CoA as substrate preincubated for 60 mins followed by substrate addition and measured after 30 mins Rapidfire-Mass spectrometry; method in brief: as §1
[4] = Solubility of compound in pH 6.8 buffer; format: physicochemical
Method in brief: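 Solubility measured at pH 6.8.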

[5] = Permeability of compound at pH 7.4 by PAMPA; format: ADME; conditions: read-out: permeability
[6] = Solubility of compound in pH 1.2 buffer; format: physicochemical
[7] = Metabolic stability in mouse liver microsomes; format: ADME, Microsome; conditions: read-out: Stabilty
Cytochrome P450 2C8 = biological target: T3, Cytochrome P450 2C8 (Homo sapiens, UniProt P10632); test: Inhibition of CYP2C8 (unknown origin) relative to control; format: ADME
T3 sequence (P10632 whole entry): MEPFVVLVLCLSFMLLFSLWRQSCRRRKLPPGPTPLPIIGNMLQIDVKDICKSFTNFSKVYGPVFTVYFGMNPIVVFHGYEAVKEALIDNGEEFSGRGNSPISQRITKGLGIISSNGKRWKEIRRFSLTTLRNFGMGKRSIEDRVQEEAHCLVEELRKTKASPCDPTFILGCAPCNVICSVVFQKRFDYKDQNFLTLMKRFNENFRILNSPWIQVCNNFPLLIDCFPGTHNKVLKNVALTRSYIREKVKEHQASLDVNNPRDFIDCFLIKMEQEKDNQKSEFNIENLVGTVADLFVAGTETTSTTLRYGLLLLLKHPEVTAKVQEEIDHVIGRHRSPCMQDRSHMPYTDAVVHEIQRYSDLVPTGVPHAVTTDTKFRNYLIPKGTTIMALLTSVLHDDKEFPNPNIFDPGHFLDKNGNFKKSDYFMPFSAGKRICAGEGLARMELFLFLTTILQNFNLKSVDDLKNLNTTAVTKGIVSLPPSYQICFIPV

[8] = Oral bioavailability in ICR mouse at 1 mg/kg; format: ADME, organism-based; conditions: in vivo
Method in brief: (§2)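 Male ICR mice, n = 3. Doses: 0.1 mg/kg i.v. and 1 mg/kg p.o. AUC covers 0–8 h.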

[9] = Lipophilicity, log D of compound; format: physicochemical; conditions: octanol/water
Cytochrome P450 2C9 = Cytochrome P450 2C9 (Homo sapiens, UniProt P11712); test: Inhibition of CYP2C9 (unknown origin) relative to control; format: ADME
Chain of Cytochrome P450 2C9 (P11712 whole entry): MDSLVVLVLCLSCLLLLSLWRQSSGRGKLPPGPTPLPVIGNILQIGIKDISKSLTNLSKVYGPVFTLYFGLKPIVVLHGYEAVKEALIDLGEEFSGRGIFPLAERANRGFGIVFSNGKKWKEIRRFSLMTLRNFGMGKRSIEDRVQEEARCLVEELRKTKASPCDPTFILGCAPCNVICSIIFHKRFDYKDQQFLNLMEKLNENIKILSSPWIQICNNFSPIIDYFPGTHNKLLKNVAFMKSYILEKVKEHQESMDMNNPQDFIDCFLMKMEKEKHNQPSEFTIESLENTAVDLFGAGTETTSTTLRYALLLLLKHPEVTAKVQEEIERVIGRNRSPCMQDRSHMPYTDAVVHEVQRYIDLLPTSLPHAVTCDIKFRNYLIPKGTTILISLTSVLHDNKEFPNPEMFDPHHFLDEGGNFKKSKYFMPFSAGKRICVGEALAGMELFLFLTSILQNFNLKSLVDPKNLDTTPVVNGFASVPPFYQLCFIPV

[10] = Permeability of compound at pH 5 by PAMPA; format: ADME; conditions: read-out: permeability
[11] = Metabolic stability in human liver microsomes; format: ADME, Microsome; conditions: read-out: Stabilty
Mus musculus = test: Inhibition of fatty acid synthesis in human HCT-116 cells xenografted BALB/cA Jc1 nu/nu mouse assessed as reduction in malonyl-CoA concentration in tumor at 100 mg/kg, po administered as single dose measured after 2 to 16 hrs by RPLC-MS/MS analysis; format: functional, organism-based; conditions: time 2-16 hrs
Method in brief: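 Female BALB/cA Jcl-nu/nu mice, 6 weeks old, carrying s.c. hind-flank HCT-116 xenografts (cells in HBSS with Matrigel). Mice randomized by tumor volume. Single oral dose of 100 mg/kg in 0.5% methyl cellulose, or vehicle. Tumors collected 2 and 16 h after dosing, snap-frozen and pulverized under liquid N₂. Malonyl-CoA measured by RPLC-MS/MS against a calibration curve with [¹³C₃]-malonyl-CoA as internal standard.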

[12] = AUC (0 to 8 hrs) in ICR mouse at 0.1 mg/kg, iv or 1 mg/kg, po; format: ADME, organism-based; design: dose 1 mg/kg; conditions: in vivo; method in brief: as §2
Acetyl-CoA carboxylase 2 [13] = biological target: T1, Acetyl-CoA carboxylase 2; test: Inhibition of recombinant human N-terminal His6-tagged ACC2 expressed in baculovirus infected Sf9 insect cells at 10 uM using acetyl-CoA as substrate preincubated for 60 mins followed by substrate addition and measured after 30 mins Rapidfire-Mass spectrometry relative to control; conditions: time 90.0 min
Acetyl-CoA carboxylase 1 [14] = biological target: T2, Acetyl-CoA carboxylase 1; test: Inhibition of recombinant human N-terminal His6-tagged ACC1 expressed in baculovirus infected Sf9 insect cells at 10 uM using acetyl-CoA as substrate preincubated for 60 mins followed by substrate addition and measured after 30 mins Rapidfire-Mass spectrometry relative to control; conditions: time 90.0 min
Homo sapiens = species on record: Homo sapiens; test: Selectivity ratio of IC50 for inhibition of recombinant human N-terminal His6-tagged ACC2 expressed in baculovirus infected Sf9 insect cells to IC50 for inhibition of recombinant human N-terminal His6-tagged ACC1 expressed in baculovirus infected Sf9 insect cells

| SMILES | IC50 (Acetyl-CoA carboxylase 2 [1]) | IC50 [2] | IC50 (Acetyl-CoA carboxylase 1 [3]) | solubility [4] | further results |
| --- | --- | --- | --- | --- | --- |
| COCCc1ccc(Oc2ccc(-c3ccc(C(C)NC(C)=O)cc3)cc2)cc1 (centres undefined) | > 30 µM | – | – | – | inhibition (Acetyl-CoA carboxylase 2 [13]): 6%; inhibition (Acetyl-CoA carboxylase 1 [14]): 49% |
| CC(=O)NC(C)c1ccc(OCc2ccc(Oc3cccc(OCC4CC4)c3)nc2)cc1 (centres undefined) | > 10 µM | 0.9 µM | 0.79 µM | – | – |
| CC(=O)NC(C)c1ccc(OCc2ccc(Oc3cccc(OCC4CC4)c3)cc2F)cc1 (centres undefined) | > 10 µM | 0.063 µM | 0.069 µM | – | – |
| CCCOc1ccc(Oc2ccc(-c3ccc(C(C)NC(C)=O)cc3)cc2)cc1 (centres undefined) | – | – | – | – | inhibition (Acetyl-CoA carboxylase 2 [13]): 51%; inhibition (Acetyl-CoA carboxylase 1 [14]): 50% |
| CC(=O)NC(C)c1ccc(OCc2c(F)cc(Oc3cccc(OCC4CC4)c3)cc2F)cn1 (centres undefined) | > 10 µM | 0.07 µM | 0.038 µM | 1.5 µg/mL (≈ 3.2 µM) | – |
| CC(=O)NC(C)c1ccc(OCc2c(F)cc(Oc3cccc(OCC4CC4)c3)cc2F)nn1 (centres undefined) | > 10 µM | 0.11 µM | 0.031 µM | 2.3 µg/mL (≈ 4.9 µM) | – |
| CC(=O)NC(C)c1ccc(OCc2c(F)cc(Oc3cccc(OCC4CC4)c3)cc2F)cc1 (centres undefined) | > 10 µM | 0.0097 µM | 0.015 µM | < 0.21 µg/mL | Papp [5]: 11.1 ×10⁻⁶ cm/s; solubility [6]: < 0.23 µg/mL; microsomal CLint [7]: 36 µL/min/mg; inhibition (INH) (Cytochrome P450 2C8): 31.4%; bioavailability [8]: 31.1%; logD [9]: 5.01; inhibition (INH) (Cytochrome P450 2C9): -22.7%; Papp [10]: 34.6 ×10⁻⁶ cm/s; microsomal CLint [11]: 30 µL/min/mg; AUC(0-t) [12]: 1580 ng·h/mL |
| CCCc1ccc(Oc2ccc(-c3ccc(C(C)NC(C)=O)cc3)cc2)cc1 (centres undefined) | – | – | – | – | inhibition (Acetyl-CoA carboxylase 2 [13]): 11%; inhibition (Acetyl-CoA carboxylase 1 [14]): 38% |
| CC(=O)NC(C)c1ccc(OCc2ccc(Oc3cccc(OCC4CC4)c3)cc2)cc1 (centres undefined) | > 10 µM | 0.42 µM | 0.22 µM | – | – |

Now from value to compound, other results behind:

| IC50 (Acetyl-CoA carboxylase 2 [1]) | IC50 [2] | IC50 (Acetyl-CoA carboxylase 1 [3]) | solubility [4] | SMILES | further results |
| --- | --- | --- | --- | --- | --- |
| > 10 µM | 0.18 µM | 0.089 µM | 0.46 µg/mL (≈ 0.98 µM) | CC(=O)NC(C)c1cnc(OCc2c(F)cc(Oc3cccc(OCC4CC4)c3)cc2F)cn1 (centres undefined) | – |
| > 10 µM | > 1 µM | 1.2 µM | – | CC(=O)NC(C)c1ccc(OCc2ccc(Oc3cccc(OCC4CC4)c3)cn2)cc1 (centres undefined) | – |
| > 10 µM | 0.024 µM | 0.017 µM | < 0.23 µg/mL | CC(=O)NC(C)c1ccc(OCc2c(F)cc(Oc3cccc(OCC4CC4)c3)cc2F)nc1 (centres undefined) | Papp [5]: 68.3 ×10⁻⁶ cm/s; solubility [6]: < 0.23 µg/mL; microsomal CLint [7]: 17 µL/min/mg; inhibition (INH) (Cytochrome P450 2C8): 32%; bioavailability [8]: 70.5%; logD [9]: 4.82; inhibition (INH) (Cytochrome P450 2C9): -13.8%; Papp [10]: 66.2 ×10⁻⁶ cm/s; microsomal CLint [11]: 12 µL/min/mg; inhibition (Mus musculus): Active; AUC(0-t) [12]: 5350 ng·h/mL |
| 0.098 µM | – | 0.13 µM | – | COCCc1cccc(Oc2ccc(-c3ccc(C(C)NC(C)=O)cc3)cc2)c1 (centres undefined) | – |
| 0.02 µM | – | 0.039 µM | – | CC(=O)NC(C)c1ccc(Oc2ccc(Oc3cccc(OCC4CC4)c3)cc2)cc1 (centres undefined) | – |
| 0.21 µM | – | 0.12 µM | – | CCCCOc1cccc(Oc2ccc(-c3ccc(C(C)NC(C)=O)cc3)cc2)c1 (centres undefined) | – |
| 0.15 µM | – | 0.06 µM | – | CC(=O)NC(C)c1ccc(-c2ccc(Oc3cccc(OCC4CC4)c3)cc2)cc1 (centres undefined) | Ratio IC50 (Homo sapiens): 2.5 |
